An excerpt weighted towards active compounds, which were near 1.7% of everything screened.
Cneo AK release: Cryptococcus neoformans lysis via adenylate kinase release; C. neoformans lysis, adenylate kinase release luminescence, 4 h; normalised: neutral wells 0, clomiphene wells 100; 360,000 tested, 0.2% active; lysis activity, % at 15 µM;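 active = mean lysis activity across replicates of at least 80%, whatever share of replicates individually reach that level; inactive = mean lysis activity below 80%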
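Test system: log-phase Cryptococcus neoformans yeast cells; Quantity: yeast cell density of 5 × 10^6 cells/mL; Buffer or medium: YPD; Doses: single compound concentration per well; Timing: 4 h at 37 °C static, read 1 h later; Measured by: AK luminescence; Read-out basis: lysis from increased AK signal; Control set: Clomiphene as positive control.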
CaV13 FRET inh: Disruptors of the CACNA1D IQ motif to Ca2+-dependent inactivation inhibitor domain association, primary screening, Förster resonance energy transfer in intact living …. 340,000 tested, 0.098% active. HEK cells, CFP/YFP FRET ICDI-IQ, plate reader, 10 min; percent FRET-ratio fall versus neutral wells. AID 743397. inhibition, % at 12.3 µM;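 active = mean replicate inhibition of at least 30% and at least 1% of replicates passing that level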;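 note: 0% = median of the neutral control wells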
Ecoli rRNA inh: inhibits bacterial ribosomal RNA function over humanized ribosomes; E. coli WT GFP vs humanized-ribosome RFP mutants, fluorescence, 24 h; hits give low values; DMSO median 0, no signal -100; GFP signal change (wild-type ribosome), % (test concentration not listed); 350,000 tested, 1.6% active;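 active = significant combined selectivity score with lowered wild-type GFP, culture density cut under 30%, mutant RFP and density less affected; inactive = any of these conditions unmet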
F508del corr: CFTR F508del correction in bronchial cells; AID 720511; CFBE cells, YFP halide quenching; stimulated with forskolin plus potentiator P3; % fluorescence drop versus neutral controls; activity (quench increase), % at 7.58 µM; 350,000 tested, 0.36% active;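 active = mean added fluorescence quench of at least 8% versus neutral control, with both replicates also reaching 8%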;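 note: cells transiently co-express mutant CFTR-F508del with the halide-sensitive YFP; corrector assay measuring rescue of mutant channel to the surface after 24 h compound exposure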
* hit, by the source's call; x = no result given; + = active, no number.

SMILES	Cneo AK release	CaV13 FRET inh	Ecoli rRNA inh	F508del corr
NC(=O)C1CCN(c2cc(N3CCOCC3)ccc2[N+](=O)[O-])CC1	2	4	10	-1
Cc1ccc(S(=O)(=O)c2c(CO)c(-c3ccccc3)nn2C)cc1	x	-3	-11	0
Cc1ccc(Cn2nnnc2CN2CCC(O)(c3ccc(F)cc3)CC2)cc1	2	-7	-27*	0
CCCN1[C@@H]2c3ccc(-c4ccc(C(=O)N(C)C)cc4)c(=O)n3C[C@@H]2[C@@H](CO)[C@@H]1C(=O)NCCOC	-2	x	0	x
NC(=O)c1nsc(C(=O)N(c2ccccc2F)C(C(=O)NCc2ccc(F)cc2)c2ccc(O)cc2)c1N (stereo not drawn)	0	-7	-40*	2
COc1ccc2[nH]c3c(c2c1)CCNC3=O	0	-11	2	-2
O=S(=O)(Cc1ccccc1)N1CCCCN2[C@H](C1)[C@@H](c1ccc(C#Cc3ccccc3)cc1)[C@@H]2CO	1	x	3	8.0*
CN(c1ccc(OCCOc2ccccc2Cl)cc1)S(=O)(=O)c1ccccc1	0	-16	5	8.1*
CN1CCN(C(=O)C[C@@H]2CC[C@H]3[C@@H](COC[C@@H](O)CN3CC3CC3)O2)CC1	-1	x	4	1
CC1=C/C(=C\C=C(C#N)C#N)N(C)c2ccccc21	3	-5	16	10*
C[C@@H]1CN([C@@H](C)CO)C(=O)c2cc(NC(=O)CCCN(C)C)ccc2O[C@@H](C)CCCCO[C@@H]1CN(C)S(=O)(=O)c1ccc(F)cc1	-15	x	1	1
COc1ccc(NC(=O)Nc2ccc3c(c2)C(=O)N([C@H](C)CO)C[C@@H](C)[C@H](CN(C)S(=O)(=O)c2c(C)noc2C)OCCCC[C@H](C)O3)cc1	-1	x	0	1
COc1ccc(CN(C)C[C@@H]2OCCCC[C@H](C)Oc3ccc(NC(=O)c4ccccc4)cc3C(=O)N([C@@H](C)CO)C[C@H]2C)cc1	-1	x	-2	-2
CC1CCN(Cc2cc(=O)oc3ccc(C(C)C)cc23)CC1	-1	-1	-23*	-2
Nc1nc(SCc2ccc(Br)cc2)n[nH]1	0	-1	1	-1
O=C(CP(=O)(c1ccccc1)c1ccccc1)Nc1nc2ccccc2s1	x	1	-36*	-1
CCOC(=O)Cc1csc(NC(=O)CCSc2ccccc2)n1	-1	-2	-21*	-1
COc1ccc(OC)c(-c2csc(NC(=O)CN3C(=O)NC4(CCCC4)C3=O)n2)c1	x	-6	-25*	-2
CCOC(=O)Cn1c(=N)n(CCOc2ccc(Br)cc2)c2ccccc21	3	-5	-48*	1
CN1C(=O)c2cc(NC(=O)c3cccs3)ccc2OC[C@@H]2O[C@@H](CC(=O)NCCN3CCCCC3)CC[C@H]21	-4	x	4	-5
COc1ccc(C(=O)CCS(=O)(=O)c2ccc(C)cc2)cc1	-1	-7	-1	-2
Cc1ccc(S(=O)(=O)N(C)C[C@@H]2Oc3ncc(Br)cc3C(=O)N([C@@H](C)CO)C[C@H]2C)cc1	91*	x	-3	2
CCCNC(=O)N1CC2(C1)[C@H](c1ccccc1)[C@H](CO)N2C(=O)C1CCCC1	x	x	2	2
COc1cccc(CN2CC3(CCN(C(=O)Nc4c(C)noc4C)CC3)c3c([nH]c4cc(OC)ccc34)[C@@H]2CO)c1	x	x	4	x
Nc1nc(-c2cc(O)ccc2[N+](=O)[O-])cc(-c2ccccc2)c1[N+](=O)[O-]	-4	+	-4	-10
SMILES	Cneo AK release	CaV13 FRET inh	Ecoli rRNA inh	F508del corr
C/C=C/c1ccc([C@@H]2[C@@H](CO)N3C(=O)CN(C(=O)c4ccccc4)C[C@H]23)cc1	x	x	-1	0
CCn1nnc(NC(=S)NC(=O)c2ccc(-c3cccc(Cl)c3)o2)n1	4	-4	-21*	4
O=c1cc(CSc2nc(NCc3ccccc3)c3ccccc3n2)nc2ccc(Cl)cn12	1	-2	-32*	2
Cc1nc(C(=O)NNC(=O)c2ccc(Cl)cc2)c(C(F)(F)F)o1	-1	-4	-30*	3
CC(=O)Oc1cc2oc(=O)cc(C)c2cc1Cl	-1	14	-26*	-2
CCN1[C@H](C(=O)N(C)C)[C@@H](CO)[C@@H]2Cn3c(ccc(C4=CCCC4)c3=O)[C@@H]21	x	x	4	x
COC(C(=O)C(O)C(C)O)C1Cc2cc3cc(OC4CC(OC5CC(O)C(O)C(C)O5)C(O)C(C)O4)c(C)c(O)c3c(O)c2C(=O)C1OC1CC(OC2CC(OC3CC(O)C(OC)C(C)O3)C(O)C(C)O2)C(O)C(C)O1 (stereo not drawn)	x	-23	-12	13*
Cc1ccc(Cl)cc1NC(=S)N(Cc1ccccc1)Cc1cccnc1	x	-6	-26*	3
C[C@H]1CNC(=O)c2c(C(=O)Nc3ccc(CNC(=O)OC(C)(C)C)cc3)ncn21	-1	-5	-25*	12*
CCCCCC(=O)NNC(=S)NC(=O)c1ccccc1[N+](=O)[O-]	x	-6	-32*	1
COc1ccc(C(=O)Nc2ccc3[nH]ccc3c2)cc1	x	-2	-31*	0
COCc1cn(CC[C@H]2CC[C@@H](NC(=O)Cc3cccnc3)[C@@H](CO)O2)nn1	-3	x	1	0
C=CCn1c(SCn2nnc3ccccc3c2=O)nnc1-c1ccc(Br)cc1	4	-5	x	x
O=C1c2cccc3c(O)ccc(c23)C(=O)N1c1ccc(Cl)cc1	0	-28	26	19*
COc1ccc2c3c(n(C)c2c1)[C@@H](CO)N(CC1CC1)CC31CCN(C(=O)CN(C)C)CC1	x	x	3	0
Cc1ccc(NC(=S)NNC(=O)C2CC2c2ccc(C)cc2)cc1 (stereo not drawn)	0	-4	x	x
CNc1cc(C)nc(-n2nc(C)cc2C)n1	16	x	x	x
CN(C)CC#Cc1ccc([C@H]2[C@H](CO)N3CCCCN(C(=O)CN(C)C)C[C@@H]23)cc1	-3	x	4	-2
CN(/N=C/Cc1nnnn1-c1ccc(Cl)cc1)c1ccccc1	x	-4	-22*	-1
CCCCOc1ccc(C(=O)CCN2CCCCC2)cc1	-1	-4	2	1
COc1cccc(S(=O)(=O)N[C@H]2CC[C@H](CCNC(=O)Nc3cc(F)ccc3F)O[C@H]2CO)c1	1	x	-12	0
